# From PubChem
# In the library only some 2.1% were active in any assay of this set; here they are far more common.
# Dynein transport: dynein cargo transport inhibition | 3617.4 mouse cells, GR-EGFP nuclear translocation imaging; test concentration mostly 20 µM; stimulated with dexamethasone, 1 µM; stronger effect = lower value | z-score, hits read low | 220,000 compounds, 0.47% hits;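 active = plate z-score of nuclear minus cytoplasmic receptor signal below a set negative limit, without overly bright fluorescence or cell loss, cut at about -3.5 in these data, passing the limit was not always enough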;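 also: z-score of nuclear minus cytoplasmic ring GR-EGFP intensity difference per well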
#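 Buffer or medium: tet-free medium with charcoal-stripped serum / Also added: dexamethasone agonist, 1.0 µM final, for 30 min / Timing: induction 48 h, compound 1 h, agonist 30 min / Measured by: high-content fluorescence imaging after fixation / Read-out: nuclear-to-cytoplasmic GR-EGFP distribution per well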
# Hsp70 activator: switches on Hsp70 transcription; AID 1203; HeLa Hsp70 promoter luciferase reporter, luminescence; scaled: vehicle 0, proteasome-inhibitor control 100%; activation, % at 10 µM; 200,000 compounds, 0.04% hits;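 active = activation above the mean across all tested compounds plus 3 SD, cutoff set per campaign, cut at about 5.5% in these data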;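 also: 100% = MG132 at 30 µM as the positive control and 0% = DMSO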
# MT stabilize HCS: stabilizes microtubules in HeLa cells | % tubulin-high responders, % at 10 µM | 200,000 compounds, 0.83% hits | HeLa tubulin immunostaining HCS, 24 h; share of cells brighter than vehicle mean+2SD | AID 2205;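 active = plate Z-score above 3 for both tubulin-high and condensed-nucleus cell shares, with cell loss under 80%, at 10 µM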;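 also: anti alpha tubulin signal scored within the nucleus-defined area of each cell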
# Autophagy HCS: alters autophagy in cells; MEF GFP-LC3 puncta imaging; test concentration mostly 10 µM; calls only at 10 µM (by protocol); 190,000 compounds, 0.98% hits;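 active = percentage of spot-positive cells more than 3 SD above its plate mean, without a fluorescence outlier flag or 80% toxicity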;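 also: spot-positive cell cutoff set from DMSO-treated cells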
# b-catenin transl: beta-catenin nuclear translocation modulation; HeLa beta-catenin nuclear translocation, immunofluorescence imaging; nuclear translocation activity, % at 5 µM; 190,000 compounds, 0.3% hits;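 active = nuclear translocation activity above 50% at 5 µM, with a well cell count of 50 or more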;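 also: per-cell ratio of nuclear to cytoplasmic median beta-catenin stain intensity; plate controls were DMSO negative control for no effect and GSK-3 inhibitor IX positive control for full effect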
#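 Test system: human HeLa cell line; Doses: 5 µM primary, 0.02–20 µM confirmation; Incubation: 24 h compound exposure, 37°C; Detection: beta-catenin immunofluorescence imaging with DAPI; Read-out: beta-catenin nuclear/cytoplasmic ratio, % activation.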
# Starred values were filed as active, the others as inactive; i = inactive; x = no result shown; + = active, no number.
SMILES,Dynein transport,Hsp70 activator,MT stabilize HCS,Autophagy HCS,b-catenin transl
Nc1nc(SCC(=O)NCc2ccccc2)[nH]c(=O)c1NC(=O)c1ccccc1F,-0.37,0,3,i,-2
Cc1ccc(C)c(CSc2nc3[nH]ncc3c(=O)[nH]2)c1,-0.1,0,23*,i,21
CCOCCCNC(=O)/C(C#N)=C/c1cc(Br)c(O)c(Br)c1,0.63,x,x,x,50*
COc1ccc(-c2[nH]n(-c3ccc([N+](=O)[O-])cc3)c(=O)c2C=NCc2ccncc2)cc1,0.46,0,1,i,3
CCOc1ccc(-c2cc(C(=O)N3CCN(c4ccccn4)CC3)c3ccccc3n2)cc1,-0.075,0,24*,i,x
O=[N+]([O-])c1ccc(Cl)cc1N1CCOCC1,1.6,0,3,i,-1
COc1ccc(/C=N/Nc2nc(Nc3ccccc3)nc(N3CCCC3)n2)cc1[N+](=O)[O-],-0.095,0,7,+,1
CCn1c(O)c(N=NC(=O)C(O)c2ccccc2)c2ccccc21 (stereo not drawn),0.25,x,x,x,0
O=C(CC1(O)C(=O)N(C/C=C/c2ccccc2)c2ccccc21)c1ccccn1 (stereo not drawn),-0.54,0,4,+,2
CCCCCN=CC1=C(O)CC(c2ccccc2)CC1=O (stereo not drawn),-0.54,0,4,i,-3
Cc1cc(-c2ccccc2)n(-c2cc(N/N=C/c3ccccc3O)ncn2)n1,-0.26,0,11,i,128*
O=C(CSCc1ccc(Cl)cc1)Nc1ccc(-c2nnc(-c3ccccc3)o2)cc1,-0.62,0,6,+,2
OCC(O)C1OC(Nc2ccc(Cl)cc2)C(O)C1O (stereo not drawn),-0.48,x,x,x,1
Cc1cc(N2CCN(c3nc(N4CCOCC4)nc4ccccc34)CC2)c2ccccc2n1,-0.48,0,4,+,x
CC(=O)c1ccc(NC(=O)Nc2ccc3c(c2)nc(C)n3C)cc1,-0.67,0,3,+,1
CCN(CC)CCCNC(=S)N(Cc1cccnc1)Cc1cc2cc(C)ccc2[nH]c1=O,0.43,x,x,x,-1
CCc1ccc(/C=C2/C(=O)N(c3ccccc3)C(=S)N2CC(=O)OC)s1,-1.8,0,4,+,1
O=C1C=C(O)c2cccc(O)c2C1=O,-0.67,x,x,x,2
COc1ccccc1Cn1cccc1C=O,-0.51,0,1,+,2
O=[N+]([O-])c1cccc(-c2ccc(/C=N/NC(=S)Nc3ccccc3)o2)c1,-1.3,-1,3,+,-2
CC1(C)CC(=O)C2=C(C1)NC1=C(C(=O)c3ccccc31)C2c1cc([N+](=O)[O-])ccc1O (stereo not drawn),-1.1,x,x,x,-1
CC(=O)Nc1ccc(C(=O)OCC(=O)NCc2ccc(Cl)cc2)cc1,0.8,0,32*,i,50*
CCCCn1cnc2c(cnn2-c2ccc(F)cc2)c1=O,-0.25,0,5,i,x
COc1cccc(NC(=O)c2cc([N+](=O)[O-])ccc2NC(=O)CNCC2CCCO2)c1 (stereo not drawn),1.3,0,2,+,-1
O=C(Nc1ccc(Cl)cn1)c1ccc([N+](=O)[O-])o1,-1.9,0,8.3*,i,5
SMILES,Dynein transport,Hsp70 activator,MT stabilize HCS,Autophagy HCS,b-catenin transl
CCc1cc(C(=O)O)c(NC(=O)c2cc(OC)c(OC)c(OC)c2)s1,2.9,0,3,i,7
COc1ccc(-c2[nH]n(-c3ccc([N+](=O)[O-])cc3)c(=O)c2C=NCc2ccc(F)cc2)cc1,0.17,0,6,+,-1
Cc1cc(C(=O)OCC(=O)NCc2ccco2)c(C)n1-c1ccc(F)cc1,-1.3,0,17*,i,82*
O=C1CCC(C(=O)N2CCCC(C(=O)c3ccc4c5c(cccc35)CC4)C2)=NN1 (stereo not drawn),-0.036,0,33*,i,-1
Cc1nn(-c2ccccc2)c(C)c1/C=N/NC(=O)c1cc(-c2cccs2)[nH]n1,-0.38,1,8.9*,i,162*
COc1cc(OC)cc(C(=O)Nc2c(C)nn(-c3ccccc3)c2C)c1,0.07,0,13*,i,0
CCN(Cc1cc2cc(C)ccc2[nH]c1=O)C(=O)c1cccc([N+](=O)[O-])c1,-0.13,x,x,x,-1
CCN(CC)c1ccc(/C=N/N=C(c2ccccc2)c2ccccc2)c(O)c1,-1.2,0,2,+,5
O=C(O)c1cc2ccccc2c2cc(Br)ccc12,-3.9,x,x,x,-2
COc1cc2c(cc1OC)C(c1cccs1)N(C(=O)c1cccnc1)CC2 (stereo not drawn),0.3,0,17*,i,53*
O=C(Nc1ccc(N2CCCCC2)cc1)c1cc([N+](=O)[O-])cc([N+](=O)[O-])c1,0.08,0,1,+,-1
CCN(CC)c1nc(C)c(C(=S)Nc2cc([N+](=O)[O-])ccc2Cl)s1,-0.74,0,2,+,x
CCCCOC(=O)CSc1nc2ccccc2o1,-0.15,x,x,x,1
CCOC(=O)C1(CCOC)CCN(Cc2ccc(C3CCCCO3)s2)CC1 (stereo not drawn),1.5,0,2,i,-1
COc1ccc(CN2CCC(CO)(Cc3ccccc3C(F)(F)F)CC2)c(F)c1,-0.9,0,4,i,-2
COc1cc(/C=N/NC(=O)C(=O)NCc2ccco2)cc(Br)c1O,-0.53,x,x,x,1
Cc1ccnc(NC(=O)CSc2cc(=O)n(C)c3ccccc23)c1,-0.35,1,3,+,4
CC(=O)N1CC[n+]2c(-c3ccc(Cl)cc3)csc21,1.3,0,3,+,-1
O=C(c1ccc(Br)cc1)c1cc([N+](=O)[O-])ccc1N1CCCCC1,1,1,17*,i,63*
C/C(CCC12CC3CC(CC(C3)C1)C2)=N\NC(N)=S,-0.52,-1,0,+,x
C=C(C)COc1ccc(-c2[nH]ncc2-c2ccccc2OC)c(O)c1,-1.1,0,29*,i,-3
CCOC(=O)c1cc2c(ccn2-c2ccc(F)cc2)n1CC(=O)N(CC)CC,0.091,0,2,i,1
O=C1/C(=C/c2cccnc2)CCc2c1[nH]c1ccccc21,-0.56,0,4,i,0
CC(C)C(NC(=O)C12CC3CC(CC(C3)C1)C2)C(=O)N/N=C/C1=C(N2CCOCC2)C(=C\c2ccc([N+](=O)[O-])cc2)/CC1 (stereo not drawn),-3,0,3,+,1
O=C(O)CCCNC(=O)c1ccc(NC(=O)Cc2ccc(Cl)cc2)cc1,-0.43,0,2,i,0
COc1cc(C(=O)NC2CCCNC2)cc(OC)c1OC (stereo not drawn),x,0,x,x,-3
O=C(Cc1csc(Nc2nc(=S)[nH]c3ccccc23)n1)NCc1ccc(Cl)cc1,1.2,0,3,i,1
O=C(CCS(=O)(=O)c1ccc(Br)s1)Nc1ccccc1Br,-0.46,1,5,i,0
